# Measurements as given in ChEMBL document CHEMBL1123591, “Synthetic analogues of tetrahydrobiopterin with cofactor activity for aromatic amino acid hydroxylases” (1987).
# “And” between values parts separate entries of the source, which are not always exact repeats. Identical values can stand only once.
# B1: Tryptophan 5-hydroxylase 1 (Rattus norvegicus), P09810 (protein)
# chain: MIEDNKENKDHSSERGRVTLIFSLKNEVGGLIKALKIFQENHVNLLHIESRKSKRRNSEFEIFVDCDINREQLNDIFPLLKSHTTVLSVDSPDQLPEKEDVMETVPWFPKKISDLDFCANRVLLYGSELDADHPGFKDNVYRRRRKYFAELAMNYKHGDPIPKIEFTEEEIKTWGTIFRELNKLYPTHACREYLRNLPLLSKYCGYREDNVPQLEDVSNFLKERTGFSIRPVAGYLSPRDFLSGLAFRVFHCTQYVRHSSDPLYTPEPDTCHELLGHVPLLAEPSFAQFSQEIGLASLGASEETVQKLATCYFFTVEFGLCKQDGQLRVFGAGLLSSISELRHALSGHAKVKPFDPKVACKQECLITSFQDVYFVSESFEDAKEKMREFAKTVKRPFGVKYNPYTQSIQVLRDSKSITSAMNELRHDLDVVNDALARVSRWPSV
# B2: Tyrosine 3-monooxygenase (Bos taurus), P17289 (protein)
# chain: MPTPNAASPQAKGFRRAVSELDAKQAEAIMSPRFVGRRQSLIQDARKEREKAEAAASSSESAEAAAWLERDGEAVLTLLFALPPTRPPALTRAIKVFETFEAHLHHLETRPAQPLRAGSPPLECFVRCEVPGPVVPALLSALRRVAEDVRAAGESKVLWFPRKVSELDKCHHLVTKFDPDLDLDHPGFSDQAYRQRRKLIAEIAFQYKQGDPIPHVEYTAEETATWKEVYSTLRGLYPTHACREHLEAFELLERFCGYREDRIPQLEDVSRFLKERTGFQLRPAAGLLSARDFLASLAFRVFQCTQYIRHASSPMHSPEPECCHELLGHVPMLADRTFAQFSQDIGLASLGVSDEEIEKLSTLYWFTVEFGLCKQNGEVKAYGAGLLSSYGELLHSLSEEPEIRAFDPDAAAVQPYQDQTYQPVYFVSESFSDAKDKLRSYASRIQRPFSVKFDPYTLAIDVLDSPHAIRHALDGVQDEMQALAHALNAIS
# B3: Phenylalanine-4-hydroxylase (Rattus norvegicus), P04176 (protein)
# chain: MAAVVLENGVLSRKLSDFGQETSYIEDNSNQNGAISLIFSLKEEVGALAKVLRLFEENDINLTHIESRPSRLNKDEYEFFTYLDKRTKPVLGSIIKSLRNDIGATVHELSRDKEKNTVPWFPRTIQELDRFANQILSYGAELDADHPGFKDPVYRARRKQFADIAYNYRHGQPIPRVEYTEEEKQTWGTVFRTLKALYKTHACYEHNHIFPLLEKYCGFREDNIPQLEDVSQFLQTCTGFRLRPVAGLLSSRDFLGGLAFRVFHCTQYIRHGSKPMYTPEPDICHELLGHVPLFSDRSFAQFSQEIGLASLGAPDEYIEKLATIYWFTVEFGLCKEGDSIKAYGAGLLSSFGELQYCLSDKPKLLPLELEKTACQEYSVTEFQPLYYVAESFSDAKEKVRTFAATIPRPFSVRYDPYTQRVEVLDNTQQLKILADSINSEVGILCNALQKIKS
# Key:
# [1] = substrate: CCOCC1CNc2nc(N)nc(O)c2N1; assay: (§1) Tested in isolated enzyme assay for its cofactor activity against tryptophan hydroxylase (isolated from rat brain stem) expressed as Michaelis-Menten constant
# Procedure, shortened: (§2)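 The tryptophan hydroxylase source was a desalted 40000g supernatant of rat brain stem, with velocities expressed relative to tetrahydrobiopterin.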
# [2] = substrate: CCCCCCCCOCC1CNc2nc(N)nc(O)c2N1; assay: as §1; procedure, shortened: as §2
# [3] = substrate: CC(C)OCC1CNc2nc(N)nc(O)c2N1; assay: as §1; procedure, shortened: as §2
# [4] = substrate: COCC1CNc2nc(N)nc(O)c2N1; assay: as §1; procedure, shortened: as §2
# [5] = substrate: CCCOCC1CNc2nc(N)nc(O)c2N1; assay: as §1; procedure, shortened: as §2
# [6] = substrate: CC(O)C(O)C1CNc2nc(N)nc(O)c2N1; assay: as §1; procedure, shortened: as §2
# [7] = substrate: CCCCOCC1CNc2nc(N)nc(O)c2N1; assay: as §1; procedure, shortened: as §2
# [8] = compound: CC1CNc2nc(N)[nH]c(=O)c2N1; assay: Tested in isolated enzyme assay for its cofactor activity against tryptophan hydroxylase (isolated from rat brain stem) expressed as Michaelis-Menten constant (calculated in the presence of platinum catalyst)
# [9] = target: Tyrosine hydroxylase (Bos taurus); assay: Tested in isolated enzyme assay for its cofactor activity against tyrosine hydroxylase (isolated from bovine adrenal medulla) expressed as Michaelis-Menten constant
# [10] = substrate: CCOCC1CNc2nc(N)nc(O)c2N1; assay: (§3) Tyrosine hydroxylase (isolated from bovine adrenal medulla) cofactor activity
# Procedure, shortened: (§4)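 Tyrosine hydroxylase was purified from bovine adrenal medulla by partial trypsin digestion, giving a model of the high-affinity form, then ammonium sulfate fractionation. Activity was measured as release of ³H₂O from L-(3,5-³H)tyrosine, with velocities expressed relative to tetrahydrobiopterin.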
# [11] = substrate: CCCCCCCCOCC1CNc2nc(N)nc(O)c2N1; assay: as §3; procedure, shortened: as §4
# [12] = substrate: CC(C)OCC1CNc2nc(N)nc(O)c2N1; assay: as §3; procedure, shortened: as §4
# [13] = substrate: COCC1CNc2nc(N)nc(O)c2N1; assay: as §3; procedure, shortened: as §4
# [14] = substrate: CCCOCC1CNc2nc(N)nc(O)c2N1; assay: as §3; procedure, shortened: as §4
# [15] = substrate: CC(C)(C)OCC1CNc2nc(N)nc(O)c2N1; assay: as §3; procedure, shortened: as §4
# [16] = substrate: CCCCCOCC1CNc2nc(N)nc(O)c2N1; assay: as §3; procedure, shortened: as §4
# [17] = substrate: CC1(C)CNc2nc(N)nc(O)c2N1; assay: as §3; procedure, shortened: as §4
# [18] = substrate: COCCOCC1CNc2nc(N)nc(O)c2N1; assay: as §3; procedure, shortened: as §4
# [19] = substrate: CC(C)COCC1CNc2nc(N)nc(O)c2N1; assay: as §3; procedure, shortened: as §4
# [20] = substrate: CC1CNc2nc(N)[nH]c(=O)c2N1; assay: as §3; procedure, shortened: as §4
# [21] = substrate: CCOCC1CNc2nc(N)nc(O)c2N1; assay: (§5) Tested in isolated enzyme assay for its cofactor activity against phenylalanine hydroxylase (isolated from rat liver) expressed as Michaelis-Menten constant
# Procedure, shortened: (§6)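 Phenylalanine hydroxylase was isolated from rat liver and purified on phenyl-Sepharose. Tyrosine formed was quantified by liquid chromatography with fluorescence detection, and velocities were expressed relative to tetrahydrobiopterin.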
# [22] = substrate: CCCCCCCCOCC1CNc2nc(N)nc(O)c2N1; assay: as §5; procedure, shortened: as §6
# [23] = substrate: CC(C)OCC1CNc2nc(N)nc(O)c2N1; assay: as §5; procedure, shortened: as §6
# [24] = substrate: COCC1CNc2nc(N)nc(O)c2N1; assay: as §5; procedure, shortened: as §6
# [25] = substrate: CCCOCC1CNc2nc(N)nc(O)c2N1; assay: as §5; procedure, shortened: as §6
# [26] = substrate: CC1(C)CNc2nc(N)nc(O)c2N1; assay: as §5; procedure, shortened: as §6
# [27] = substrate: CC(O)C(O)C1CNc2nc(N)nc(O)c2N1; assay: as §5; procedure, shortened: as §6
# [28] = substrate: COCCOCC1CNc2nc(N)nc(O)c2N1; assay: as §5; procedure, shortened: as §6
# [29] = substrate: CC1CNc2nc(N)[nH]c(=O)c2N1; assay: as §5; procedure, shortened: as §6
# [30] = substrate: CCCCOCC1CNc2nc(N)nc(O)c2N1; assay: as §5; procedure, shortened: as §6
protein,measurement,setting,value
B1,Km,[1],44 µM
same,Km,[2],11 µM
same,Km,[3],129 µM
same,Km,[4],33 µM
same,Km,[5],92 µM
same,Km,[6],49 µM
same,Km,[7],84 µM
same,Km,[8],355 µM
B2,Km,[9],22 µM
same,Km,[10],52 µM and 23 µM
same,Km,[11],44 µM
same,Km,[12],45 µM and 55 µM
same,Km,[13],84 µM
same,Km,[14],28 µM and 22 µM
same,Km,[15],120 µM
same,Km,[16],65 µM
same,Km,[17],77 µM and 105 µM
same,Km,[18],200 µM
same,Km,[19],80 µM
same,Km,[20],133 µM and 51 µM
B3,Km,[21],21 µM
same,Km,[22],1 µM
same,Km,[23],9 µM
same,Km,[24],17 µM
same,Km,[25],16 µM
same,Km,[26],29 µM
same,Km,[27],5.5 µM
same,Km,[28],65 µM
same,Km,[29],21 µM
same,Km,[30],21 µM
